One data set concerns MCF7. Nature of the data set: Antiproliferative activity against ER-positive human MCF7 cells assessed as inhibition of cell proliferation after 72 hrs by MTS assay. In kind it is functional, cell-based. The conditions noted are these: MCF7, 72 h. A digest of the protocol:
(§1)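 Cells seeded at 2 × 10^3 per well, exposed to DMSO or 0.01–100 µM (0.01, 0.1, 1, 5, 10, 100) for 72 h. MTS added, OD 550 nm read after 1 h at 37 °C. Quadruplicate wells for each concentration; IC50 reported.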

Data set [1] has as its system MDA-MB-231. Description: Antiproliferative activity against ER-negative and triple-negative human MDA-MB-231 cells assessed as inhibition of cell proliferation after 72 hrs by MTS assay. In kind it is functional, cell-based. The conditions noted are these: MDA-MB-231, 72 h. A digest of the protocol:
as §1
Background: Tetrazolium assays rely on reduction of a dye to a coloured formazan, in cell work by metabolically active cells.

Another data set deals with ASPC1. Description: Antiproliferative activity against human AsPC1 cells assessed as inhibition of cell proliferation after 72 hrs by MTS assay. The conditions noted are these: ASPC1, 72 h. It is filed as functional, cell-based. A digest of the protocol: as §1
Data set [2] can be described thus: Antiproliferative activity against human PANC1 cells assessed as inhibition of cell proliferation after 72 hrs by MTS assay. In kind it is functional, cell-based. The conditions noted are these: PANC-1, 72 h. The gist of the method:
as §1

Data set [3] relates to MDA-MB-231. Description: Anticancer activity against human MDA-MB-231 cells assessed as cell growth inhibition, apoptosis and cellular morphological changes at 1 to 10 uM after 48 hrs by light microscopy. It is filed as functional, cell-based. The gist of the method:
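Exponentially growing MDA-MB-231 cells incubated with compound for 48 h; growth, apoptosis and morphology judged under light microscopy.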

Data set [4] deals with MDA-MB-231. Description: Inhibition of STAT3 promoter activity in human MDA-MB-231 cells at 5 uM after 24 hrs by dual luciferase reporter assay. It is filed as functional. To be noted: MDA-MB-231, 24 h. The gist of the method: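 MDA-MB-231 cells pretreated at 5 µM for 24 h, replated in RPMI-1640 with 10% FBS, and transfected 4 h later with pSTAT3-Luc plus renilla control (95:5, 0.5 µg DNA per well). Treated again for 24 h starting 5 h after transfection. RLU = firefly/renilla luciferase relative to DMSO control. Triplicate wells, at least 3 independent experiments.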
A general note: In a reporter assay the amount or activity of a reporter protein is the signal.

For data set [5], the system named is MDA-MB-231. Description: Decrease in STAT3 protein expression in human MDA-MB-231 cells at 1 to 10 uM after 12 hrs by western blot analysis. In kind it is functional, cell-based. The gist of the method: (§2)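 MDA-MB-231 cells treated for 12 h. Lysates (40 µg protein, BCA) run on 10% SDS-PAGE and transferred to nitrocellulose. Blocked in 5% milk/1% Tween 20 in TBS, probed for pSTAT3 Y705, STAT3, active caspase-3, cyclin D1 and β-actin, ECL detection.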

In data set [6] the target is Signal transducer and activator of transcription 3 (Homo sapiens) (UniProt P40763). Description: Inhibition of STAT3 phosphorylation at Tyr705 in human MDA-MB-231 cells at 1 to 10 uM after 12 hrs by western blot analysis. It is filed as cell-based. The gist of the method: as §2
In data set [7] the test system is MDA-MB-231. Description: Induction of apoptosis in human MDA-MB-231 cells assessed as cleaved caspase-3 level at 1 to 10 uM after 12 hrs by western blot analysis. It is filed as functional, cell-based. The gist of the method:
as §2

The subject of data set [8] is MDA-MB-231. Description: Downregulation of cyclin D1 protein expression in human MDA-MB-231 cells at 1 to 10 uM after 12 hrs by western blot analysis. It is filed as functional, cell-based. A digest of the protocol:
as §2
Background: A western blot detects proteins with antibodies after separation by electrophoresis.

For data set [9], the system named is MDA-MB-231. Nature of the data set: Antitumor activity against triple-negative human MDA-MB-231 cells xenografted in nude mouse assessed as decrease in tumor volume at 10 mg/kg, ip administered daily. To be noted: MDA-MB-231, ip, route intraperitoneal. In kind it is functional. The gist of the method:
(§3)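 Female nude mice, 6 weeks old, received 2.5 × 10^6 MDA-MB-231 cells in PBS into the 3rd mammary fat pad and were randomized (5–10 per group). Dosing began at 150 mm³ tumors for ip daily 10 mg/kg, or 110 mm³ for oral gavage 100 mg/kg five days per week. Vehicle was 50% DMSO/50% PEG. Body weight and tumor volume (0.5·L·W²) measured daily.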

For data set [10], the system named is MDA-MB-231. Nature of the data set: Antitumor activity against triple-negative human MDA-MB-231 cells xenografted in nude mouse assessed as decrease in tumor volume at 100 mg/kg, po administered via gavage for five days per week. The conditions noted are these: MDA-MB-231, 120 h. It is filed as functional. A digest of the protocol: as §3
Another data set relates to Mus musculus. Description: Toxicity in nude mouse xenografted with triple-negative human MDA-MB-231 cells assessed as body weight loss at 100 mg/kg, po administered via gavage for five days per week. It is filed as organism-based. Details: dose 100 mg/kg, route oral. The conditions noted are these: in vivo. A digest of the protocol:
as §3

Activity calls are given as the source filed them. The calls are words filed in the database; no cut-off is given here.

As a reminder, the IC50 is the midpoint of a concentration-inhibition curve. In general, inhibition refers to the relative decrease from the control value, in per cent. A word on the inhibition in vivo: it is the share of the control response that was lost under treatment.

Signal transducer and activator of transcription 3 (Homo sapiens), sequence (P40763 whole entry): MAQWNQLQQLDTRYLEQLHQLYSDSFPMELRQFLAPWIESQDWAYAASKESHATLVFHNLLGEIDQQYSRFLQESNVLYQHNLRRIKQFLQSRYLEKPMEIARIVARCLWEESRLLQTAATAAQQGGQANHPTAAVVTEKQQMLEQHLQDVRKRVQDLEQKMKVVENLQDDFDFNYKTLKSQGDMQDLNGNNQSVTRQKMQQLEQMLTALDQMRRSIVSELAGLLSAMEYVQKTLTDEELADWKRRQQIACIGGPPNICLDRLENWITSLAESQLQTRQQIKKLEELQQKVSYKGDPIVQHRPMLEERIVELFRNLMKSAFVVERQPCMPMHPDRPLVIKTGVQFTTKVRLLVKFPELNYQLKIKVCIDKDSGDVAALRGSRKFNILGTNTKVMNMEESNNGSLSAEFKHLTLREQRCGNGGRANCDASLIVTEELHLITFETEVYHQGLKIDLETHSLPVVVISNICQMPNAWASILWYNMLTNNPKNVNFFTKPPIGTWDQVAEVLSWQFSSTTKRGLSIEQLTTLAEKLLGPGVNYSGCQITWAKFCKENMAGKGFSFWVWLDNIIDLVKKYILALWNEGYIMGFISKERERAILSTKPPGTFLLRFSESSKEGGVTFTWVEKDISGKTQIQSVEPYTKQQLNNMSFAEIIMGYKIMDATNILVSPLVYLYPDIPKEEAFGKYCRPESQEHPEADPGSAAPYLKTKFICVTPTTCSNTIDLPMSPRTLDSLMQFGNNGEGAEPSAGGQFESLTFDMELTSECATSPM

`O=C(Nc1ccc2c(c1)S(=O)(=O)C=C2)c1cc(Cl)ccc1OCCF`: the IC50 came to 4 µM in the data set on MCF7, 4.42 µM with MDA-MB-231 [1], 1.37 µM in the data set on ASPC1 and 9.53 µM in data set [2].
`O=C(Nc1ccc2c(c1)S(=O)(=O)C=C2)c1cc(Cl)ccc1OC1CCNCC1`: the IC50 was 4.21 µM in the data set on MCF7, 2.85 µM with MDA-MB-231 [1], 1.6 µM in the data set on ASPC1 and 4.09 µM in data set [2].
Turning to `CN(C)CCOc1ccc(Cl)cc1C(=O)Nc1ccc2c(c1)S(=O)(=O)C=C2`, the IC50 came to 3.5 µM in the data set on MCF7, 2.69 µM with MDA-MB-231 [1], 1.14 µM with ASPC1 and 3.38 µM in data set [2].
For `O=[N+]([O-])c1ccc2c(c1)S(=O)(=O)C=C2`, the IC50 in the data set on MCF7 was 3.6 µM; in the data set with MDA-MB-231 [1], 2.89 µM; with ASPC1, 1.32 µM; in data set [2], 3.77 µM. In the data set with MDA-MB-231 [3], the outcome was Active. This compound yielded an inhibition at 5 µM with MDA-MB-231 [4] of 39%. The inhibition result (in the data set on MDA-MB-231 [5]; in data set [6]) was “Active” each time.
As for `CN1CCC(Oc2ccc(Cl)cc2C(=O)Nc2ccc3c(c2)S(=O)(=O)C=C3)CC1`, the IC50 in the data set on MCF7 was 3.53 µM; in the data set on MDA-MB-231 [1], 2.68 µM; in the data set on ASPC1 it was 1.04 µM; in data set [2], 1.36 µM.
Taken in the same sequence, the figures for `O=C(Nc1ccc2c(c1)S(=O)(=O)C=C2)c1cc(Cl)ccc1OCCN1CCCCC1` were 3.74 µM, 2.51 µM, 1.42 µM and 1.81 µM.
The matching figures for `NCCOc1ccc(Cl)cc1C(=O)Nc1ccc2c(c1)S(=O)(=O)C=C2`: 3.47 µM, 3.12 µM, 1.05 µM and 2.25 µM.
The matching figures for `CNCCOc1ccc(Cl)cc1C(=O)Nc1ccc2c(c1)S(=O)(=O)C=C2`: 3.15 µM, 3.12 µM, 2.05 µM and 3.09 µM.
For the compound `NCCCOc1ccc(Cl)cc1C(=O)Nc1ccc2c(c1)S(=O)(=O)C=C2`, the IC50 in the data set on MCF7 is 1.76 µM; with MDA-MB-231 [1] it was 1.97 µM; in the data set on ASPC1, 0.04 µM; in data set [2], 1.88 µM. Further, the outcome in the data set on MDA-MB-231 [3] and in the data set on MDA-MB-231 [7] was Active. Besides, in the data set on MDA-MB-231 [4], the inhibition at 5 µM was 51%. The inhibition result (in the data set on MDA-MB-231 [5]; in data set [6]; in the data set on MDA-MB-231 [8]) was “Active” throughout. In addition, in the data set on MDA-MB-231 [9], the inhibition in vivo at 10 mg/kg is 67%. In addition, the inhibition in vivo at 100 mg/kg with MDA-MB-231 [10] amounted to 46%. The Activity entry with Mus musculus is “Non-toxic”.
With `O=C(Nc1ccc2c(c1)S(=O)(=O)C=C2)c1cc(Cl)ccc1OCCBr`, the IC50 in the data set with MCF7 and in the data set on MDA-MB-231 [1] was more than 10 µM in each case.
In the case of `COC1CS(=O)(=O)c2cc(NC(=O)c3cc(Cl)ccc3O)ccc21` (configuration not stated), the half-inhibitory concentration (IC50) was 6.07 µM in the data set with MCF7, 7.05 µM in the data set with MDA-MB-231 [1], 8.46 µM with ASPC1 and 8.39 µM in data set [2].
Taken in the same sequence, the figures for `O=C(Nc1ccc2c(c1)S(=O)(=O)C=C2)c1cc(Cl)ccc1OCCN1CCOCC1` were 0.49 µM, 5.43 µM, 1.37 µM and 6.95 µM.
The matching figures for `CN1CCN(CCOc2ccc(Cl)cc2C(=O)Nc2ccc3c(c2)S(=O)(=O)C=C3)CC1`: 4.08 µM, 2.86 µM, 1.07 µM and 3.01 µM.
The matching figures for `O=C(Nc1ccc2c(c1)S(=O)(=O)C=C2)c1cc(Cl)ccc1OCCN1CCNCC1`: 2.56 µM, 3.29 µM, 1.02 µM and 3.69 µM.

(Values after ChEMBL document CHEMBL3286388, “Discovery of potent anticancer agent HJC0416, an orally bioavailable small molecule inhibitor of signal transducer and activator of transcription 3 (STAT3)” (Eur J Med Chem, 2014).)
